Measured values taken from ChEMBL document CHEMBL3616466, “Pyrazolo[3,4-h]quinolines promising photosensitizing agents in the treatment of cancer” (Eur J Med Chem, 2015).
Calls of active or inactive are those of the source. No cut-off for these calls is given here.

What was measured:
[1] = tested on: Jurkat; experiment: Photocytotoxicity against human Jurkat cells assessed as growth inhibition at 2.5 J/cm'2 irradiation for 30 mins followed by drug treated for 72 hrs by MTT assay; assay type: functional; settings: light or radiation study
How it was run: (§1)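 Cells seeded at 5 × 10³ per well and pre-incubated 24 h. Drug dilutions in HBSS (pH 7.2, from DMSO stock) added for 30 min at 37 °C, then UV-A irradiation at the stated dose. Drug solution then replaced with culture medium and plates incubated 72 h. Viability by MTT; GI50 from concentration series.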

[2] = tested on: Jurkat; experiment: Photocytotoxicity against human Jurkat cells assessed as growth inhibition at 1.25 J/cm'2 irradiation for 30 mins followed by drug treated for 72 hrs by MTT assay; assay type: functional; settings: light or radiation study; how it was run: as §1
[3] = tested on: Jurkat; experiment: Photocytotoxicity against human Jurkat cells assessed as reduction of cell survival at 0.5 uM measured 72 hrs post 2.5 J/cm'2 irradiation by MTT assay in the presence of vitamin E, NaN3, DABCO, DMTU and MANN; assay type: functional, cell-based
How it was run: (§2)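 Jurkat cells irradiated at 2.5 J/cm² with compound in HBSS together with a scavenger: vitamin E 60 µM, NaN₃ 10 mM, DABCO 1 mM, GSH 1 mM, DMTU 1 mM or mannitol 10 mM. Medium replaced after irradiation; viability by MTT 72 h later.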

[4] = tested on: HL-60; experiment: Photocytotoxicity against human HL60 cells assessed as growth inhibition at 2.5 J/cm'2 irradiation for 30 mins followed by drug treated for 72 hrs by MTT assay; assay type: functional; settings: HL-60, light or radiation study; how it was run: as §1
[5] = tested on: HL-60; experiment: Photocytotoxicity against human HL60 cells assessed as growth inhibition at 1.25 J/cm'2 irradiation for 30 mins followed by drug treated for 72 hrs by MTT assay; assay type: functional; settings: HL-60, light or radiation study; how it was run: as §1
[6] = tested on: MCF7; experiment: Photocytotoxicity against human MCF7 cells assessed as growth inhibition at 3.75 J/cm'2 irradiation for 30 mins followed by drug treated for 72 hrs by MTT assay; assay type: functional; settings: MCF7, light or radiation study; how it was run: as §1
[7] = tested on: MCF7; experiment: Photocytotoxicity against human MCF7 cells assessed as growth inhibition at 2.5 J/cm'2 irradiation for 30 mins followed by drug treated for 72 hrs by MTT assay; assay type: functional; settings: MCF7, light or radiation study; how it was run: as §1
[8] = tested on: A549; experiment: Photocytotoxicity against human A549 cells assessed as growth inhibition at 3.75 J/cm'2 irradiation for 30 mins followed by drug treated for 72 hrs by MTT assay; assay type: functional; settings: A549, light or radiation study; how it was run: as §1
[9] = tested on: A549; experiment: Photocytotoxicity against human A549 cells assessed as growth inhibition at 2.5 J/cm'2 irradiation for 30 mins followed by drug treated for 72 hrs by MTT assay; assay type: functional; settings: A549, light or radiation study; how it was run: as §1
[10] = tested on: LoVo; experiment: Photocytotoxicity against human LoVo cells assessed as growth inhibition at 3.75 J/cm'2 irradiation for 30 mins followed by drug treated for 72 hrs by MTT assay; assay type: functional; settings: light or radiation study; how it was run: as §1
[11] = tested on: LoVo; experiment: Photocytotoxicity against human LoVo cells assessed as growth inhibition at 2.5 J/cm'2 irradiation for 30 mins followed by drug treated for 72 hrs by MTT assay; assay type: functional; settings: light or radiation study; how it was run: as §1
[12] = tested on: A549; experiment: Photocytotoxicity against human A549 cells assessed as inhibition of colony formation at 2.5 J/cm'2 irradiation after 1 to 2 weeks using crystal violet staining by optical microscopy; assay type: functional, cell-based
How it was run: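 A-549 cells (10 × 10³) plated in dishes. After 24 h, irradiated at 2.5 J/cm² with compound at varying concentrations. Medium replaced, then cultured 1–2 weeks with medium changes every 2–3 days. Stained with crystal violet; colonies of ≥50 cells counted visually. Expressed as % of untreated cells; mean ± SEM of three experiments.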

[13] = tested on: Jurkat; experiment: Induction of apoptosis in human Jurkat cells assessed as reduction in alive cells using Annexin-V and propidium iodide staining at 1 to 2 uM measured 24 hrs post 2.5 J/cm'2 irradiation by flow cytometry analysis; assay type: functional, cell-based
How it was run: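 Jurkat cells irradiated (2.5 J/cm²) with compound at 1 or 2 µM. After 24 h, co-stained with Annexin V-FITC and PI and analysed by flow cytometry (excitation 488 nm; emission 525 and 585 nm). Mean of three independent experiments.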

[14] = tested on: Jurkat; experiment: Induction of apoptosis in human Jurkat cells assessed as increase in cleaved caspase 3 level at 1 uM measured 24 hrs post 2.5 J/cm'2 irradiation by Western blot analysis; assay type: functional, cell-based
How it was run: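 Jurkat cells irradiated (2.5 J/cm²) with compound at 1 µM. At 24 h, cells washed in cold PBS and lysed on ice for 20 min. 20 µg protein run on 8–16% gradient gels and transferred to nitrocellulose. Probed with rabbit anti-caspase-3 and β-actin (1:1000, 2 h), then peroxidase anti-rabbit IgG; ECL detection.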

[15] = tested on: Jurkat; experiment: Induction of apoptosis in human Jurkat cells assessed as reduction in mitochondrial potential at 1 to 2 uM using JC-1 staining measured 24 hrs post 2.5 J/cm'2 irradiation by FACS assay; assay type: functional, cell-based
How it was run: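 At 24 h after 2.5 J/cm² irradiation with compound at 1 or 2 µM, Jurkat cells were pelleted and resuspended in HBSS with 1 µM JC-1. After 10 min at 37 °C, fluorescence read at 530 and 590 nm by flow cytometry. Mean ± SEM, n=3.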

[16] = tested on: Jurkat; experiment: Induction of apoptosis in human Jurkat cells assessed as ROS production at 1 to 2 uM using HE and DCFDA staining measured 24 hrs post 2.5 J/cm'2 irradiation by FACS assay; assay type: functional, cell-based
[17] = tested on: Jurkat; experiment: Induction of apoptosis in human Jurkat cells assessed as lysosome death at 1 to 2 uM using acridine orange staining measured 24 hrs post 2.5 J/cm'2 irradiation by flow cytometry; assay type: functional, cell-based
[18] = tested on: Escherichia coli; experiment: Induction of DNA damage in Escherichia coli pBR322 DNA measured at 7.5 J/cm'2 UV-A irradiation by neutral agarose electrophoresis
How it was run: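 pBR322 plasmid (100 ng) in 10 mM phosphate buffer pH 7.2 irradiated at 7.5 J/cm² UV-A with compound at a compound/DNA ratio of 3/1. Aliquots incubated at 37 °C with Fpg or Endo III. Run on 1% agarose in TAE at 70 V for 4 h; supercoiled, open circular and linear bands quantified.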

[19] = tested on: Jurkat; experiment: Induction of lipid peroxidation in human Jurkat cells at 2 uM measured 24 hrs post 2.5 J/cm'2 irradiation by TBA assay; assay type: functional, cell-based
How it was run: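 TBA test for TBARS performed on supernatant medium and on cell lysates 24 h post-irradiation. Mean ± SEM of three experiments.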

[20] = tested on: Jurkat; experiment: Photocytotoxicity against human Jurkat cells assessed as cell survival at 0.5 uM measured 72 hrs post 2.5 J/cm'2 irradiation by MTT assay in presence of lipophilic scavengers; assay type: functional, cell-based; how it was run: as §2
[21] = tested on: Jurkat; experiment: Cytotoxicity against human Jurkat cells assessed as growth inhibition after 72 hrs by MTT assay; assay type: functional
[22] = tested on: HL-60; experiment: Cytotoxicity against human HL60 cells assessed as growth inhibition after 72 hrs by MTT assay; assay type: functional; settings: HL-60, 72 h
[23] = tested on: A549; experiment: Cytotoxicity against human A549 cells assessed as growth inhibition after 72 hrs by MTT assay; assay type: functional; settings: A549, 72 h
How it was run: (§3)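 Cells (5 × 10³ per well) pre-incubated 24 h at 37 °C, 5% CO₂, then exposed in the dark to serial concentrations diluted from DMSO stock into complete medium for 72 h at 37 °C. Viability read by MTT; GI50 derived. LoVo in Ham's F-12, MCF-7 and A-549 in DMEM, all with 10% FBS and penicillin/streptomycin.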

[24] = tested on: MCF7; experiment: Cytotoxicity against human MCF7 cells assessed as growth inhibition after 72 hrs by MTT assay; assay type: functional; settings: MCF7, 72 h; how it was run: as §3
[25] = tested on: LoVo; experiment: Cytotoxicity against human LoVo cells assessed as growth inhibition after 72 hrs by MTT assay; assay type: functional; how it was run: as §3

`COc1ccc(-n2ncc3c2CCc2cc(S(=O)(=O)c4ccccc4)c(OC)nc2-3)cc1` was tested, and the GI50 [1] was 0.64 µM, the GI50 [2] was 1.15 µM and the Activity [3] was “inactive”. The GI50 [4] was 0.72 µM, the GI50 [5] was 5.29 µM and the GI50 [6] was 1.18 µM. It also gave a GI50 [7] of 2.53 µM, a GI50 [8] of 1.52 µM and a GI50 [9] of 4.02 µM. For the same compound, the GI50 [10] was 0.53 µM, the GI50 [11] was 3.56 µM and the Activity [12] was “Dose-dependent effect”. For the same compound, the Activity [13] was “Active”, the Activity [14] was “inactive” and the Activity [15] was “Active”. The Activity [16] was “inactive”, the Activity [17] was “inactive” and the Activity [18] was “inactive”. The Activity [19] was “Active”, the Activity [20] was “inactive” and the GI50 [21] was 12.5 µM. The GI50 [22] was > 20 µM, the GI50 [23] was > 20 µM and the GI50 [24] was > 20 µM. For the same compound, the GI50 [25] was > 20 µM.
`COc1nc2c(cc1S(=O)(=O)c1ccccc1)CCc1c-2cnn1-c1ccc(Cl)cc1` showed a GI50 [1] of 0.43 µM, a GI50 [2] of 0.72 µM and a GI50 [4] of 0.48 µM. It also gave a GI50 [5] of 4.03 µM, a GI50 [6] of 1.69 µM and a GI50 [7] of 7.09 µM. For the same compound, the GI50 [8] was 1.49 µM, the GI50 [9] was 5.28 µM and the GI50 [10] was 0.73 µM. For the same compound, the GI50 [11] was 5.53 µM, the Activity [12] was “Dose-dependent effect” and the Activity [13] was “Active”. For the same compound, the Activity [14] was “inactive”, the Activity [15] was “Active” and the Activity [16] was “inactive”. The Activity [17] was “inactive”, the Activity [18] was “inactive” and the Activity [19] was “Active”. The Activity [20] was “inactive”, the GI50 [21] was 11.3 µM and the GI50 [22] was > 20 µM. The GI50 [23] was > 20 µM, the GI50 [24] was > 20 µM and the GI50 [25] was > 20 µM.
